PTEN del growth – PTEN-deleted cell growth suppression; HCT116 PTEN-null viability, CellTiter-Glo, 60 h; active compounds read low; viability, % at 10 µM; 1.2% of 140,000 active; AID 827;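 active = viability at or below a set limit, 4 SD under the median of all tested compounds, cut at about 3.7% in these data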;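 note: PTEN knockout HCT116 line with beta catenin targeted HCT116 as companion control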
HUVEC prolif 384 – inhibitors of human endothelial cell proliferation. HUVEC proliferation, CellTiter-Glo luminescence, 72 h; active compounds read low. viability, % at 10 µM (by protocol). 1.1% of 86,000 active. AID 648;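 active = viability at or below 30%; inactive = viability above 30%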
bCat KO growth – beta-catenin-lacking colon tumor cell growth suppression; 1.5% of 140,000 active; viability, % at 10 µM; HCT116 beta-catenin knockout viability, CellTiter-Glo, 60 h; active compounds read low;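 active = viability at or under a set limit, the compound median less 4 SD, cut at about 6% in these data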
Fibroblast inh – blocks proliferation of human lung fibroblasts; LL 47 human lung fibroblast viability, ATP luminescence; active compounds read low; AID 719; 1.1% of 85,000 active; viability, % at 10 µM;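 active = viability at or below 50% in the single dose screen; inactive = viability above 50%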;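 note: compound exposure lasted 72 h before the ATP readout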
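test system = LL 47 human lung fibroblasts | amount = 1,150 fibroblasts seeded per well | medium = 15% FBS in IMEM | times = overnight cell rest, 72 h compound treatment at 37 °C | measured by = CellTiter-Glo luminescence measuring cellular ATP | read-out = viability percentage against median untreated-cell control | benchmarks = cell-only wells, no compound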
H69AR growth 86K – blocks growth of human H69AR lung tumor cells. 6% of 85,000 active. AID 598. viability, % at 10 µM. H69AR lung tumor viability, ATP luminescence, 72 h; active compounds read low;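 active = viability at or below 40%; inactive = viability above 40%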;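 note: multidrug resistant small cell line overexpressing MRP-1 efflux transporter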
Hits are given with their value; 0 = inactive; - = not tested or not shown. This excerpt belongs to a sample that is enriched for hits.

SMILES | PTEN del growth | HUVEC prolif 384 | bCat KO growth | Fibroblast inh | H69AR growth 86K
CCCC1OC23CCCCC2C(C#N)(C(=N)O3)C1(C#N)C#N (configuration not stated) | 0 | 0 | 0 | 0 | 22
Cc1ccc(C(=O)CSc2nc(-c3ccccc3)ccc2C#N)cc1 | 0 | - | 0 | - | -
CCOC(=O)c1c(NC(=O)c2cc(-c3ccc(Cl)s3)nc3ccccc23)sc(C(N)=O)c1C | 1.2 | - | 3.6 | - | -
CCN(CC)C(=O)CCNS(=O)(=O)c1ccc(C)cc1 | 0 | 0 | 0 | 0 | 0
C/C(=C\C(=O)c1ccccc1)Nc1ccc2c(c1)OCO2 | 0 | - | 0 | - | -
Cc1cc(-n2nc(C)cc2C)n2nc(C)c(-c3ccc(Cl)cc3)c2n1 | 0 | 0 | 0 | 46.4 | 0
CN(C)S(=O)(=O)c1ccc(S(=O)(=O)Nc2ccc3c(c2)oc2ccccc23)cc1 | 0 | 0 | 0 | 0 | 0
COC(=O)c1sc2nc(C)c([N+](=O)[O-])c(C)c2c1N | 0 | - | 0 | - | -
CCOC(=O)Cc1c(C)nc2c(-c3ccc(Cl)cc3)c(C)[nH]n2c1=O | 0 | 0 | 0 | 0 | 39
COc1ccc(C2c3c(oc4ccccc4c3=O)C(=O)N2CCN2CCOCC2)cc1OC (configuration not stated) | - | 0 | - | 0 | 0
O=S(=O)(c1cccc(-c2nc3ccccc3s2)c1)N1CCOCC1 | 0 | 0 | 0 | 0 | 0
CCCOC(=O)c1ccc(Nc2nc(C)cc(=O)[nH]2)cc1 | 0 | 0 | 0 | 0 | 17.1
N#CC1=C(N)C(C#N)(C#N)[C@H](c2c(F)cccc2F)[C@H]2CC3(CC=C12)OCCO3 | 0 | 0 | 0 | 0 | 3.0
Cc1cccc(OCCNC(=O)c2cncc(Br)c2)c1 | 0 | - | 0 | - | -
COc1ccccc1/C=C/C=N/NC(=O)c1ccncc1 | 0 | - | 0 | - | -
CN1C2C=C3C(C#N)=C(N)C(C#N)(C#N)[C@H](c4c(F)cccc4F)[C@H]3C1CC2 (some centres not stated) | 0 | 0 | 0 | 0 | 18
COc1ccccc1NC(=O)COC(=O)c1cnccn1 | 0 | 0 | 0 | 0 | 0
O=C(CCCn1c(=O)c2sccc2n(CC(=O)OCc2ccccc2)c1=O)NCc1ccco1 | 0 | 0 | 0 | 0 | 0
CC(=O)[C@H]1CC[C@H]2[C@@H]3CCC4=CC(=O)CC[C@]4(C)[C@H]3CC[C@]12C | 0 | 0 | 0 | 0 | 29
Cc1nn(-c2nc3ccccc3s2)c(N)c1Sc1ccc(F)cc1 | 0 | 0 | 0 | 18 | 9.7
Nc1ccccc1C(=O)N/N=C1\C2CN3CCN(C2)CC1(c1ccccc1)C3 | 0 | - | 0 | - | -
c1coc(CNc2ncnc3sc4c(c23)CCCCC4)c1 | 0 | 0 | 0 | 0 | 0
C=CCOC(=O)C(C#N)c1nc2ccccc2nc1N1CCC(C(=O)OCC)CC1 (configuration not stated) | 0 | 0 | 0 | 0 | 39.2
CCOc1ccc(C2CC(=O)NC(SCC(=O)OC)=C2C#N)cc1 (configuration not stated) | 0 | 0 | 0 | 0 | 0
CCN1CCN(c2cc(C)c3cc(NC(=O)c4ccc(OC)c(OC)c4)ccc3n2)CC1 | 0 | 0 | 0 | 42 | 19
SMILES | PTEN del growth | HUVEC prolif 384 | bCat KO growth | Fibroblast inh | H69AR growth 86K
Cc1ccc(-c2noc(C3CCN(S(=O)(=O)c4ccc5c(c4)OCCO5)CC3)n2)o1 | 0 | 0 | 0 | 0 | 40
NC(N)=N/N=C/c1ccc(OCc2ccc(Cl)cc2)cc1 | 1.5 | - | 1.5 | - | -
Cc1cccc(C)c1OCC(=O)OC/C(O)=C(\C#N)c1nc2ccccc2[nH]1 | 0 | - | 0 | - | -
c1ccc(C2C3=C(Nc4ncnn42)c2ccccc2CCC3)cc1 (configuration not stated) | 0 | 0 | 0 | 0 | 0
Cn1c(SCC(=O)N/N=C/c2ccc([N+](=O)[O-])s2)nnc1-c1ccc(Cl)cc1 | 1.6 | - | 1.9 | - | -
NC(=O)SCC(=O)Nc1ccc(Cl)c(Cl)c1 | 1.4 | 0 | 1.1 | 0 | 11.1
N#C/C(=C/c1ccc(Br)o1)C(N)=O | 0 | 0 | 0 | 0 | 33.0
Cn1c(=O)cc(SCC(=O)NCc2ccco2)c2ccccc21 | 0 | 0 | 0 | 0 | 0
O=C(NCc1cccnc1)/C(=C/c1ccc(-c2cccc(Cl)c2)o1)S(=O)(=O)c1ccccc1 | 1.6 | - | 1.8 | - | -
O=C(NCc1ccco1)c1cc2cc3ccc(Cl)cc3nc2o1 | 0 | 0 | 0 | 0 | 9.5
COc1cccc(/C=N/n2c(SC)nnc2-c2ccccc2)c1O | 0 | 0 | 0 | 0 | 23
NC(=O)SCC(=O)Nc1ccc(Cl)cc1 | 0 | - | 0 | - | -
